Assay results pooled from the literature.
Each line is one published result; the experiments were not run side by side.
Target: Serine/threonine-protein kinase 33 (STK33, Homo sapiens, UniProt Q9BYT3)

| Structure (SMILES) | observed | mode | technique | concentration | measurement | result |
| --- | --- | --- | --- | --- | --- | --- |
| CS(=O)(=O)N1CCCC(NC(=O)[C@H](CCC2CCCCC2)NC(=O)c2ccc(CNc3ncnc4c3nnn4-c3ccccc3)cc2)C1 (stereo partly shown) | cell-free assay | – | competition with immobilised ligand | 0.1 µM | remaining binding | 84% |
| Cn1cnc(Br)c1C1=CN(c2ncnc3[nH]cnc23)CCS1 | enzyme activity | inhibitor | radiometric | 2 µM | inhibition | 78.4% |
| Cn1nc(C(F)(F)F)cc1-c1cnc(N2CCc3cc(S(=O)(=O)Nc4c(F)cc(Cl)cc4F)cc(N4CCCC4=O)c32)nc1 | cell-free assay | – | competition with immobilised ligand | 1 µM | remaining binding | 100% |
| Cc1sc(C(=O)NC2COC2)cc1-n1cc(NC(=O)Nc2c(F)cccc2Cl)cn1 | enzyme activity | inhibitor | – | 10 µM | remaining activity | 87.6% |
| CN(C)c1ncnc(-c2ccc3nc(Nc4cc(CN5CCN(C(=O)CC(F)(F)F)CC5)ccn4)[nH]c3c2)c1Cl | cell-free assay | – | competition with immobilised ligand | 1 µM | remaining binding | 100% |
| Cc1ncc([N+](=O)[O-])n1C(=NO)c1ccccc1C(F)(F)F | enzyme activity | inhibitor | – | 10 µM | inhibition | 11.4% |
| CN1CC(Oc2cnc(C#N)cc2-c2ccn3nc(NC(=O)C4CC4)cc3c2)C1 | enzyme activity | inhibitor | – | 1 µM | inhibition | -3% |
| Cc1ccc(Nc2nccc(N(C)c3ccc4c(C)n(C)nc4c3)n2)cc1S(N)(=O)=O | enzyme activity | inhibitor | – | 10 µM | inhibition | 34% |
| COc1cc(-c2cn(C3CCc4ccccc4N(CC(F)(F)F)C3=O)nn2)ccc1-n1ccc(C)n1 (stereo not shown) | cell-free assay | – | competition with immobilised ligand | 1 µM | remaining binding | 100% |
| COc1cc(/C=C/C(=O)CC(=O)/C=C/c2ccc(O)c(OC)c2)ccc1O | enzyme activity | inhibitor | – | 1 µM | activity vs control | 25% |
| Cn1cncc1C1=CN(c2ncnc3[nH]cnc23)CCS1 | enzyme activity | inhibitor | radiometric | 2 µM | inhibition | 80.5% |
| COc1cc(Nc2cnc(C#N)c(O[C@H](C)CN(C)C)n2)ncc1-c1cnn(C)c1 | enzyme activity | inhibitor | radiometric | 10 µM | remaining activity | 16% |
| Nc1ncnc2occ(-c3ccc(NC(=O)Nc4cc(C(F)(F)F)ccc4F)cc3)c12 | enzyme activity | inhibitor | – | 20 µM | remaining activity | 4.3% |
| Cc1ccc(NC(=O)c2ccc(C)c(C(F)(F)F)c2)cc1C#Cc1nn(C2CCC(O)CC2)c2ncnc(N)c12 (stereo not shown) | cell-free assay | – | – | 10 µM | remaining signal | 109% |
| CCc1ccccc1C(=O)Nc1n[nH]c2c(C)c(F)c(C3C(C#N)=C(C)N(C)C(C)=C3C#N)cc12 | cell-free assay | – | competition with immobilised ligand | 1 µM | remaining binding | 100% |
| CC(C)(O)[C@H]1CC[C@H](Nc2ccc3ncc(-c4cccc(C(F)(F)F)c4)n3n2)CC1 | enzyme activity | inhibitor | – | 1 µM | remaining activity | 40.5% |
| CCN(CC)c1ccc(C2=NNC(=O)CC2C)cc1[N+](=O)[O-] (stereo not shown) | enzyme activity | inhibitor | – | 10 µM | remaining activity | 102% |
| Cc1cc(NC(=O)c2cccc(S(F)(F)(F)(F)F)c2)cc(-n2ccn3nc(-c4cccnc4)cc23)c1 | cell-free assay | – | competition with immobilised ligand | 1 µM | remaining binding | 87.8% |
| FC(F)(F)Oc1cccc(-c2cnc3ccc(-c4ccncc4)nn23)c1 | enzyme activity | inhibitor | radiometric | 1 µM | activity vs control | 95% |
